How the values were obtained:
[1] = biological target: T1, Metabotropic glutamate receptor 1 (Homo sapiens, UniProt Q13255); assay: Positive allosteric modulation of human mGlu1 receptor in HEK293 cells assessed as potentiation of glutamate-induced calcium mobiliztion by Fluo-4AM dye based fluorescence analysis relative to glutamate; type: functional, cell-based
Target sequence in this assay (Q13255 19-1194 limits assumed): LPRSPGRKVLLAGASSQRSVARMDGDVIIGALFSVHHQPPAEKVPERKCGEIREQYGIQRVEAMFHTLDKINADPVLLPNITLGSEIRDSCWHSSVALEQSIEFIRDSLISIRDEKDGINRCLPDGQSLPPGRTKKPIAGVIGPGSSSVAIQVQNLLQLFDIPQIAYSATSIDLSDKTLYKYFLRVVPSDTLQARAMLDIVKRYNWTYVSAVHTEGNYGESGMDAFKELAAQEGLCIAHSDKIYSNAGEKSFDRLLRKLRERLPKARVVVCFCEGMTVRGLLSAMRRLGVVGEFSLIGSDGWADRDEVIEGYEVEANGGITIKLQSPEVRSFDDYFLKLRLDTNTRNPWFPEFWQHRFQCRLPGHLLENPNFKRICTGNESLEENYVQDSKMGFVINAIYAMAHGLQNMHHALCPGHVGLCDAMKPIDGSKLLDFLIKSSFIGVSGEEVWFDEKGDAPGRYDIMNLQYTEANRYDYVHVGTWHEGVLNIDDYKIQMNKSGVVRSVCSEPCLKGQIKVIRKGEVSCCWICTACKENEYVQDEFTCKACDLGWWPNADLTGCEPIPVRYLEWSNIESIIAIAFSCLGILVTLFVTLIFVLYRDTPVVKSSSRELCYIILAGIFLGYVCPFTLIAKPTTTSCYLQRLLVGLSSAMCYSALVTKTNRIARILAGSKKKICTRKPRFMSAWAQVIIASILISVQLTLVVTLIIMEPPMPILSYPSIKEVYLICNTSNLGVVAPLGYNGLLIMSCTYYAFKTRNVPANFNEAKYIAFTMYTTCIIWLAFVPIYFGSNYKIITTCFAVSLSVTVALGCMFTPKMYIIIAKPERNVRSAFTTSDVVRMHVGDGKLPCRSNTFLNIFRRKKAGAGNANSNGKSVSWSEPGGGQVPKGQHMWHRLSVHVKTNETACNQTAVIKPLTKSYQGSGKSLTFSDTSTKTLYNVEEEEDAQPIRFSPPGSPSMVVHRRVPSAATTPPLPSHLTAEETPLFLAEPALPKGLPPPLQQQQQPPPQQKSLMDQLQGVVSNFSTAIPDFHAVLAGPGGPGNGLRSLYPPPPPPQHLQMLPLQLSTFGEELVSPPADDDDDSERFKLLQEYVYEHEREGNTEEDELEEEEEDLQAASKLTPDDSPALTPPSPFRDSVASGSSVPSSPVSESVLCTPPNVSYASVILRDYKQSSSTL

[2] = biological target: Metabotropic glutamate receptor 5 (Homo sapiens) (UniProt P41594); assay: Positive allosteric modulation of mGlu5 receptor (unknown origin) assessed as potentiation of glutamate-induced response by cell-based assay
Summary of the method: (§1)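 Selectivity counterscreen at the other mGlu subtypes using the standard fold-shift paradigm. Compound was tested at 10 μM against the glutamate concentration-response curve, and the shift of that curve was read.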

[3] = biological target: Metabotropic glutamate receptor 7 (Homo sapiens) (UniProt Q14831); assay: Positive allosteric modulation of mGlu7 receptor (unknown origin) assessed as potentiation of glutamate-induced response by cell-based assay; summary of the method: as §1
Rattus norvegicus = assay: Volume of distribution at steady state in Sprague-Dawley rat at 0.2 mg/kg, iv by LC-MS/MS analysis; conditions: in vivo
[4] = Plasma clearance in Sprague-Dawley rat at 0.2 mg/kg, iv by LC-MS/MS analysis
[5] = biological target: Metabotropic glutamate receptor 1 (Rattus norvegicus) (UniProt P23385); assay: Positive allosteric modulation of rat mGlu1 receptor assessed as potentiation of glutamate-induced calcium mobiliztion by cell based assay relative to glutamate; type: functional
Summary of the method: (§2)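 Rat mGlu1 WT calcium mobilization concentration-response curves. EC50 and % Glu Max were derived from the curves.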

[6] = biological target: T1, Metabotropic glutamate receptor 1; assay: Agonist activity at human mGlu1 receptor in HEK293 cells assessed as calcium mobilization at 10 uM by Fluo-4AM dye based fluorescence analysis; type: functional, cell-based
Target sequence in this assay (Q13255 19-1194 limits assumed): as above

Cytochrome P450 2C9 = Cytochrome P450 2C9 (Homo sapiens, UniProt P11712); assay: Inhibition of CYP2C9 in human liver microsomes by LC-MS/MS analysis; type: ADME
Brain = assay: Drug concentration in C57BL/6 mouse brain at 100 mg/kg, ip administered as single dose; type: ADME, organism-based; conditions: in vivo, read-out: Drug uptake
[7] = biological target: T1, Metabotropic glutamate receptor 1; assay: Positive allosteric modulation of human mGlu1 receptor in HEK293 cells assessed as potentiation of glutamate-induced calcium mobiliztion at 10 uM by Fluo-4AM dye based fluorescence analysis; type: functional, cell-based
Target sequence in this assay (Q13255 19-1194 limits assumed): as above

[8] = biological target: Metabotropic glutamate receptor 3 (Homo sapiens) (UniProt Q14832); assay: Positive allosteric modulation of mGlu3 receptor (unknown origin) assessed as potentiation of glutamate-induced response by cell-based assay; summary of the method: as §1
[9] = biological target: T1, Metabotropic glutamate receptor 1; assay: Positive allosteric modulation of human mGlu1 receptor in HEK293 cells assessed as potentiation of glutamate-induced calcium mobiliztion by Fluo-4AM dye based fluorescence analysis; type: functional, cell-based
Target sequence in this assay (Q13255 whole entry): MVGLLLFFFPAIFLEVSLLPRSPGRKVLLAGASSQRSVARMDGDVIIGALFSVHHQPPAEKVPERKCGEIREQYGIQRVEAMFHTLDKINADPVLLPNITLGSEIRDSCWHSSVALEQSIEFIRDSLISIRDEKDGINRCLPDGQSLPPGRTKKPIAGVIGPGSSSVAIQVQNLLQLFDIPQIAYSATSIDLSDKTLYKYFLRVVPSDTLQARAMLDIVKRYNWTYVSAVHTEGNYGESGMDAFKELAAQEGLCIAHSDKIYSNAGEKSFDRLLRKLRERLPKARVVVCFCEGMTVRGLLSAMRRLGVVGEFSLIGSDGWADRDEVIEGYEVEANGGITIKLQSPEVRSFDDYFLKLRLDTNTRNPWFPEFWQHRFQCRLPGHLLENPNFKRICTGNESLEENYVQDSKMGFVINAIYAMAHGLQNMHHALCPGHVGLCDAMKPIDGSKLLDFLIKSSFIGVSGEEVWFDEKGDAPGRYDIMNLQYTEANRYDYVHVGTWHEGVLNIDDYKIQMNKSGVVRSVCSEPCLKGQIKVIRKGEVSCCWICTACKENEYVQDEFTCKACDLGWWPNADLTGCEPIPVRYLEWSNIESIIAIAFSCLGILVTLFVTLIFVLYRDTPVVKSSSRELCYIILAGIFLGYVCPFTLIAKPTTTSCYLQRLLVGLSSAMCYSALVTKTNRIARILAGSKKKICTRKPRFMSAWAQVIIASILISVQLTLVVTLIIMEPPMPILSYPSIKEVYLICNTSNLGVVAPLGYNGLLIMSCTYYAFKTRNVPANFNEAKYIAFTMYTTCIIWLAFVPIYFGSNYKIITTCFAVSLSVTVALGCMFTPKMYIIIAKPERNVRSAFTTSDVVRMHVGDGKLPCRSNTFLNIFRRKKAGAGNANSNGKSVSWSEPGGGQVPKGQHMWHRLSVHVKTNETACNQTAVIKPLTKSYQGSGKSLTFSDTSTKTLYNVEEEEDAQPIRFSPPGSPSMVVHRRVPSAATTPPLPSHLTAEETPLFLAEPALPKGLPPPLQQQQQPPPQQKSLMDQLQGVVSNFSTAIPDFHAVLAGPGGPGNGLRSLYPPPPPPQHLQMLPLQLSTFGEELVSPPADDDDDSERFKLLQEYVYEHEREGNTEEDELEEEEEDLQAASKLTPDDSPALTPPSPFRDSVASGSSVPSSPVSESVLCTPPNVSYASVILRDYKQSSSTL

[10] = Mean residence time in Sprague-Dawley rat at 0.2 mg/kg, iv by LC-MS/MS analysis; conditions: in vivo
Homo sapiens [11] = species on record: Homo sapiens; assay: Selectivity index, ratio of EC50 for human mGlu4 receptor to EC50 for human mGlu1 receptor
[12] = tested on: Metabotropic glutamate receptor 1 (Homo sapiens), Q13255 [P729T]; assay: Agonist activity at human mGlu1 P729T mutant receptor expressed in HEK293 cells assessed as calcium mobilization at > 1 uM uM by Fluo-4AM dye based fluorescence analysis; type: functional, cell-based
Plasma [13] = assay: Fraction unbound in rat plasma; type: ADME, cell-free
[14] = Drug concentration in Sprague-Dawley rat brain at 0.2 mg/kg, iv after 0.25 hrs by LC-MS/MS analysis; conditions: read-out: Drug uptake
Cytochrome P450 1A2 = biological target: T2, Cytochrome P450 1A2 (Homo sapiens, UniProt P05177); assay: Inhibition of CYP1A2 in human liver microsomes by LC-MS/MS analysis; type: ADME
T2 sequence (P05177 whole entry): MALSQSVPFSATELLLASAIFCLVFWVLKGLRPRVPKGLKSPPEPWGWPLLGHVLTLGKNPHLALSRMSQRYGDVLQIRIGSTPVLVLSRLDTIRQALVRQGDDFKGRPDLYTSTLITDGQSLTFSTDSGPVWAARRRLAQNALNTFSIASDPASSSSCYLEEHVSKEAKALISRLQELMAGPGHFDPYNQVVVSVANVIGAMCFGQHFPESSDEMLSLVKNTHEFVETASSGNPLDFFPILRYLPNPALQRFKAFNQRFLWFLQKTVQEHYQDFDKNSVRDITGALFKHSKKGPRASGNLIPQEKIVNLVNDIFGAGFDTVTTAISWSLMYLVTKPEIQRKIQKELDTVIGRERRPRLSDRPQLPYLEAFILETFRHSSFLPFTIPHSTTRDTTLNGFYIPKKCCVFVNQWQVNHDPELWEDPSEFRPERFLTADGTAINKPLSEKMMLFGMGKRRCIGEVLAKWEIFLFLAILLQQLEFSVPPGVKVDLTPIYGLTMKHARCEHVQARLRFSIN

[15] = biological target: Metabotropic glutamate receptor 6 (Homo sapiens) (UniProt O15303); assay: Positive allosteric modulation of mGlu6 receptor (unknown origin) assessed as potentiation of glutamate-induced response by cell-based assay; summary of the method: as §1
[16] = biological target: Metabotropic glutamate receptor 8 (Homo sapiens) (UniProt O00222); assay: Positive allosteric modulation of mGlu8 receptor (unknown origin) assessed as potentiation of glutamate-induced response by cell-based assay; summary of the method: as §1
[17] = tested on: Metabotropic glutamate receptor 1 (Homo sapiens), Q13255 [A683E]; assay: Agonist activity at human mGlu1 A683E mutant receptor expressed in HEK293 cells assessed as calcium mobilization at > 1 uM uM by Fluo-4AM dye based fluorescence analysis; type: functional, cell-based
[18] = biological target: Metabotropic glutamate receptor 1 (Rattus norvegicus, UniProt P23385); assay: Positive allosteric modulation of rat mGlu1 receptor assessed as potentiation of glutamate-induced calcium mobiliztion by cell based assay; type: functional; summary of the method: as §2
Homo sapiens [19] = species on record: Homo sapiens; assay: Intrinsic clearance in human hepatocytes at 1 uM by LC-MS/MS analysis; conditions: read-out: CLH
[20] = biological target: Metabotropic glutamate receptor 2 (Homo sapiens) (UniProt Q14416); assay: Positive allosteric modulation of mGlu2 receptor (unknown origin) assessed as potentiation of glutamate-induced response by cell-based assay; summary of the method: as §1
Cytochrome P450 2D6 = Cytochrome P450 2D6 (Homo sapiens, UniProt P10635); assay: Inhibition of CYP2D6 in human liver microsomes by LC-MS/MS analysis; type: ADME
Mus musculus = assay: Toxicity in C57BL/6 mouse assessed as seizure activity at 100 mg/kg, ip administered as single dose measured for 3 hrs; type: organism-based; conditions: in vivo
Summary of the method: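 Male C57Bl/6 mice (25−30 g) dosed ip in 10% Tween 80 at 10 mL/kg: the mGlu5 ago-PAM at 1 or 3 mg/kg, the mGlu1 PAMs at 100 mg/kg. Behaviour was monitored continuously for 3 h and scored on a modified Racine scale (0−5).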

Plasma [21] = assay: Fraction unbound in human plasma; type: ADME, cell-free
[22] = Intrinsic clearance in human liver microsomes at 1 uM by LC-MS/MS analysis; type: ADME; conditions: read-out: CLH
[23] = Half life in Sprague-Dawley rat at 0.2 mg/kg, iv by LC-MS/MS analysis; conditions: in vivo

Chain of Metabotropic glutamate receptor 7 (Homo sapiens) (Q14831 whole entry): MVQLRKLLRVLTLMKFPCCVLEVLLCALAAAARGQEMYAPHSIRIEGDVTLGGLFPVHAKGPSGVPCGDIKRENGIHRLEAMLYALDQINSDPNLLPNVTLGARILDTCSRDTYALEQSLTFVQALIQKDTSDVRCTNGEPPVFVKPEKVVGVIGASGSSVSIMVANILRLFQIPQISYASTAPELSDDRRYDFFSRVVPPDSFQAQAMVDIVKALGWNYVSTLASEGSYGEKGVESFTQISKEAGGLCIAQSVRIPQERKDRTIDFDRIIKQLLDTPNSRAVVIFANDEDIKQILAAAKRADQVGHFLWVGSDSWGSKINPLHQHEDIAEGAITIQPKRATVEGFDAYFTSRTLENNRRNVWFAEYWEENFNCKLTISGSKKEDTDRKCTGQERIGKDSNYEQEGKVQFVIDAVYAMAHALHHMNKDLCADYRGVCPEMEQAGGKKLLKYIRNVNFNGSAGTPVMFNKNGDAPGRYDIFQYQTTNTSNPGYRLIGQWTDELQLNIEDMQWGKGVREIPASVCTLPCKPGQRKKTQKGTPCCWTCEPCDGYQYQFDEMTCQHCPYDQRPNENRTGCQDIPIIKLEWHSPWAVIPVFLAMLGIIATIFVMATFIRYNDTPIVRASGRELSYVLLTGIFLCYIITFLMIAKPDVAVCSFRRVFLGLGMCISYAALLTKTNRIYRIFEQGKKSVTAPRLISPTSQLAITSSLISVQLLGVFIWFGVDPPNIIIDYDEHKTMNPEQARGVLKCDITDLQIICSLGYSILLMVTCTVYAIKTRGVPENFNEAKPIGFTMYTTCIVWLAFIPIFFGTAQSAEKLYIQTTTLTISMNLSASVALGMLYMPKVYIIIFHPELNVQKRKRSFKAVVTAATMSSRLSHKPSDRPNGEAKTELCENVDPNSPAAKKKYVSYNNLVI
Chain of Cytochrome P450 2C9 (P11712 whole entry): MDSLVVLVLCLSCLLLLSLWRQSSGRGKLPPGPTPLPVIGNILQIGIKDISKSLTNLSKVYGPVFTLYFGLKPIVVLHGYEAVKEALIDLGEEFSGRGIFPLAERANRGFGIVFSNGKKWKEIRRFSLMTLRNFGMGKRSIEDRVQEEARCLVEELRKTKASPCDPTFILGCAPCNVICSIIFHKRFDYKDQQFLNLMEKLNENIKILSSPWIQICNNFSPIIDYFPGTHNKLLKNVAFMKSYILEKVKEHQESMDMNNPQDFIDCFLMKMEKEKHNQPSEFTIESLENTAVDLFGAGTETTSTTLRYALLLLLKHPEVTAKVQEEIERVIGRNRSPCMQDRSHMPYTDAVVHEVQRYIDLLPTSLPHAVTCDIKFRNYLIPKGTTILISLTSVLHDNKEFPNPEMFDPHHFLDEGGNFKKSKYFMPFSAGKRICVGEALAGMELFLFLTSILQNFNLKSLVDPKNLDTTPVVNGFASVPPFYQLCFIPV
Chain of Metabotropic glutamate receptor 1 (Homo sapiens), Q13255 [P729T] (Q13255 whole entry P729T): as the sequence (Q13255 whole entry) above, with P729T counted along it
Chain of Metabotropic glutamate receptor 2 (Homo sapiens) (Q14416 19-872 limits assumed): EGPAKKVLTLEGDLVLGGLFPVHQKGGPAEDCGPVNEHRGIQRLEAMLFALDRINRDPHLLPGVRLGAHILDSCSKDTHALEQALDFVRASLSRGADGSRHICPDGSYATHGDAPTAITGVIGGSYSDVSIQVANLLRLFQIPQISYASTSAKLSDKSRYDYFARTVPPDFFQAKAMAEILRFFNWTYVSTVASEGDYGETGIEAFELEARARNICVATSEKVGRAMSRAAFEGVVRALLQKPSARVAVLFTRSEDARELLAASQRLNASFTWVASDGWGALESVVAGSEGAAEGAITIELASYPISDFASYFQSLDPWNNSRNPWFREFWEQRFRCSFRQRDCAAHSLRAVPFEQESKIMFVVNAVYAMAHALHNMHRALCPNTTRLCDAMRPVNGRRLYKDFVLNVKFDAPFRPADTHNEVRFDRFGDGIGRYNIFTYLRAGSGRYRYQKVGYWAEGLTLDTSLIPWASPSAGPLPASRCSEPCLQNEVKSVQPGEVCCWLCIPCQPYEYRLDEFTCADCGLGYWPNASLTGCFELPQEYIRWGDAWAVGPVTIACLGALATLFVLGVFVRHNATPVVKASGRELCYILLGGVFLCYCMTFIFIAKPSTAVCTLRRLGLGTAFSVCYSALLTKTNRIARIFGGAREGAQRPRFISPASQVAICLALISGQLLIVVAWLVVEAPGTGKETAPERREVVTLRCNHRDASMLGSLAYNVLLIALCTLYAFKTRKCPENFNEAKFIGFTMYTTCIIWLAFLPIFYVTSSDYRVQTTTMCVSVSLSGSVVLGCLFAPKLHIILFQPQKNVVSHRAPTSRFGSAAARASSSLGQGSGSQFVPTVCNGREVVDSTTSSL
Chain of Metabotropic glutamate receptor 1 (Homo sapiens), Q13255 [A683E] (Q13255 whole entry A683E): as the sequence (Q13255 whole entry) above, with A683E counted along it

In the case of Cc1ccoc1C(=O)Nc1ccc(N2C(=O)c3cccc(F)c3C2=O)c(Cl)c1, the %max [1] is reported as 98%, the fold change (FC) [2] is reported as 2.7 and the fold change (FC) [3] is reported as 7. For the same molecule, the Vdss (Rattus norvegicus) was 0.85 L/kg, the clearance [4] was 13.3 mL/min/kg and the %max [5] was 103%. For the same molecule, the Activity [6] was 35%, the IC50 (Cytochrome P450 2C9) was 6450 nM and the concentration (Brain) was 9.2 µM. It also gave a fold change (FC) [7] of 11.4, a fold change (FC) [8] of less than 2 and an EC50 ([9]; read-out: EC50) of 31.8 nM. For the same molecule, the EC50 ([9]; read-out: pEC50 (converted)) was 32.4 nM, the MRT [10] was 64.1 min and the Ratio EC50 (Homo sapiens [11]) was 34.9. For the same molecule, the Activity [12] was 40%, the Fu (Plasma [13]) was 0.03 and the concentration at 0.25 h [14] was 204 ng/mL. It also gave an IC50 (Cytochrome P450 1A2) of 25200 nM, a fold change (FC) [15] of 6.7 and a fold change (FC) [16] of less than 2. It also gave an Activity [17] of 40%, an EC50 [18] of 40.7 nM and a CLint scaled at 1 µM (Homo sapiens [19]) of 2.7 mL/min/kg. For the same molecule, the fold change (FC) [20] was less than 2, the IC50 (Cytochrome P450 2D6) was greater than 30000 nM and the Activity (Mus musculus) was “Non-toxic”. For the same molecule, the Fu (Plasma [21]) was 0.051, the CLint scaled at 1 µM [22] was 3.1 mL/min/kg and the half-life [23] was 53.6 min.
